In brackets after ≈: the same amount, converted by molar mass.
Columns and labels:
[1] = tested on: Mycobacterium tuberculosis; experiment: Selectivity ratio of MIC for antibacterial activity against non-replicating Mycobacterium tuberculosis H37Rv harboring pFCA-luxAB to MIC100 for antibacterial activity against replicating Mycobacterium tuberculosis H37Rv; assay type: functional
[2] = tested on: Mycobacterium tuberculosis; experiment: Antibacterial activity against non-replicating Mycobacterium tuberculosis H37Rv harboring pFCA-luxAB preincubated for 10 days under anaerobic condition followed by incubation under ambient gaseous condition for 28 hrs by LORA; assay type: functional
Method in brief: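 Mtb H37Rv is electroporated with pFCA-luxAB and diluted in 7H12 broth to A570 0.03–0.05 (3,000–7,000 RLU per 100 µL). Cells are added to two-fold serial dilutions and held anaerobic (O2 <0.16%; 10% H2, 5% CO2, 85% N2) for 10 days. A 28 h recovery in 5% CO2 air follows, then luminescence is read.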

| Structure (SMILES) | selectivity ratio [1] | MIC [2] [µg/mL] |
| --- | --- | --- |
| CC[C@]1(C)C[C@@H](OC(=O)CSC(C)(C)CNC(=O)[C@H](N)CC(C)C)[C@]2(C)[C@H](C)CC[C@]3(CCC(=O)[C@H]32)[C@@H](C)[C@@H]1O | 1.33 | 1.04 (≈ 1.79 µM) |
| CC[C@@H](CO)NCCN[C@@H](CC)CO [ETHAMBUTOL] | >128 | > 100 |
| C=C[C@]1(C)C[C@@H](OC(=O)CSC(C)(C)CNC(=O)[C@H](N)C(C)C)[C@]2(C)[C@H](C)CC[C@]3(CCC(=O)[C@H]32)[C@@H](C)[C@@H]1O [VALNEMULIN] | 1.14 | 3.56 (≈ 6.3 µM) |
| C=C[C@]1(C)C[C@@H](OC(=O)CSC(C)(C)CNC(=O)[C@H](N)CC(C)C)[C@]2(C)[C@H](C)CC[C@]3(CCC(=O)[C@H]32)[C@@H](C)[C@@H]1O | 1.27 | 1.98 (≈ 3.42 µM) |
| CC(=O)NC[C@H]1CN(c2ccc(N3CCOCC3)c(F)c2)C(=O)O1 [LINEZOLID] | 1.05 | 0.63 (≈ 1.87 µM) |
| NNC(=O)c1ccncc1 [ISONIAZID] | >2500 | > 100 |
| CC[C@]1(C)C[C@@H](OC(=O)CSC(C)(C)CNC(=O)[C@H](N)CC(C)C)[C@]2(C)[C@H](C)CC[C@]3(CC[C@@H](O)[C@H]32)[C@@H](C)[C@@H]1O | 1.45 | 1.2 (≈ 2.06 µM) |
| C=C[C@]1(C)C[C@@H](OC(=O)CSC(C)(C)CNC(=O)[C@H](N)CC(C)C)[C@]2(C)[C@H](C)CC[C@]3(CC[C@@H](O)[C@H]32)[C@@H](C)[C@@H]1O | 1.13 | 3.46 (≈ 5.96 µM) |

— ChEMBL document CHEMBL4229550, “An antimycobacterial pleuromutilin analogue effective against dormant bacilli” (Bioorg Med Chem, 2018)
